pIC50: −log10 of the molar value.
Tests used:
[1] = biological target: T1, [Pyruvate dehydrogenase (acetyl-transferring)] kinase isozyme 4, mitochondrial (Homo sapiens, UniProt Q16654); assay: Inhibition of human PDHK4 co-complexed with porcine PDH using sodium pyruvate, coenzymeA and NAD as substrate preincubated with enzyme complex for 45 mins followed by ATP addition and then later incubated with substrate for 90 mins by absorption spectrophotometric assay
Target sequence in this assay (Q16654 whole entry): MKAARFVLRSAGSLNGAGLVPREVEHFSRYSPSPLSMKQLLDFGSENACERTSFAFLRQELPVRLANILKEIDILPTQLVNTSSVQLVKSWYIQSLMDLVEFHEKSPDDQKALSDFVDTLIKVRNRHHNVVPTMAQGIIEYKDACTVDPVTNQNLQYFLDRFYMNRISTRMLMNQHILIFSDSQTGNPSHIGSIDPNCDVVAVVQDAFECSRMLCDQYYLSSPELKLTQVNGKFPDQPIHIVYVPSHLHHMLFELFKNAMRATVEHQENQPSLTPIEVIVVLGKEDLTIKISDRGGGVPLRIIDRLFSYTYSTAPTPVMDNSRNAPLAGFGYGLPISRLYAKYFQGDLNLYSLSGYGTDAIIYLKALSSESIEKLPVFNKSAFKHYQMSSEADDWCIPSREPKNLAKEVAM

[2] = biological target: T2, [Pyruvate dehydrogenase (acetyl-transferring)] kinase isozyme 2, mitochondrial (Homo sapiens, UniProt Q15119); assay: Inhibition of human PDHK2 co-complexed with porcine PDH using sodium pyruvate, coenzymeA and NAD as substrate preincubated with enzyme complex for 45 mins followed by ATP addition and then later incubated with substrate for 90 mins by absorption spectrophotometric assay
[3] = biological target: T2, [Pyruvate dehydrogenase (acetyl-transferring)] kinase isozyme 2, mitochondrial; assay: Inhibition of human PDHK2 assessed as reduction in acetyl-coenzymeA formation by RapidFire mass spectrometry
Summary of the method: (§1)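 PDHK reaction read through downstream PDH product. Reaction mix diluted 25-fold in 0.1% formic acid. Acetyl-CoA captured on graphitic carbon SPE (5 mM ammonium acetate pH 10.0), eluted with buffer/acetonitrile/acetone 50:25:25. […] MRM at 808/79 and 808/408; peak AUC quantified, ATP signal confirming each injection.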

[4] = biological target: T1, [Pyruvate dehydrogenase (acetyl-transferring)] kinase isozyme 4, mitochondrial; assay: Inhibition of human PDHK4 assessed as reduction in acetyl-coenzymeA formation by RapidFire mass spectrometry; summary of the method: as §1
Target sequence in this assay (Q16654 whole entry): as above

[5] = biological target: T1, [Pyruvate dehydrogenase (acetyl-transferring)] kinase isozyme 4, mitochondrial; assay: Inhibition of human PDHK4 assessed as reduction in acetyl-coenzymeA formation at IC50 by RapidFire mass spectrometry relative to control; summary of the method: as §1
Target sequence in this assay (Q16654 whole entry, looked up): as the sequence (Q16654 whole entry) above

[6] = biological target: T3, Branched-chain alpha-ketoacid dehydrogenase kinase (Homo sapiens, UniProt O14874); assay: Inhibition of human recombinant BCKDK incubated for 60 mins by ADP-Glo kinase assay
[7] = biological target: T3, Branched-chain alpha-ketoacid dehydrogenase kinase; assay: Inhibition of human recombinant BCKDK at 500 uM incubated for 60 mins by ADP-Glo kinase assay
Summary of the method: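 Human recombinant BCKDK with inhibitor and 0.2 µM ATP, 60 min at 37 °C. ADP-Glo reagent 40 min at room temperature to stop and deplete ATP, then detection reagent 40 min to convert ADP to ATP; luminescence read.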

[8] = biological target: [Pyruvate dehydrogenase (acetyl-transferring)] kinase isozyme 3, mitochondrial (Homo sapiens, UniProt Q15120); assay: Inhibition of human PDHK3 co-complexed with porcine PDH using sodium pyruvate, coenzymeA and NAD as substrate preincubated with enzyme complex for 45 mins followed by ATP addition and then later incubated with substrate for 90 mins by absorption spectrophotometric assay
[Pyruvate dehydrogenase (acetyl-transferring)] kinase isozyme 3, mitochondrial, sequence (Q15120 whole entry): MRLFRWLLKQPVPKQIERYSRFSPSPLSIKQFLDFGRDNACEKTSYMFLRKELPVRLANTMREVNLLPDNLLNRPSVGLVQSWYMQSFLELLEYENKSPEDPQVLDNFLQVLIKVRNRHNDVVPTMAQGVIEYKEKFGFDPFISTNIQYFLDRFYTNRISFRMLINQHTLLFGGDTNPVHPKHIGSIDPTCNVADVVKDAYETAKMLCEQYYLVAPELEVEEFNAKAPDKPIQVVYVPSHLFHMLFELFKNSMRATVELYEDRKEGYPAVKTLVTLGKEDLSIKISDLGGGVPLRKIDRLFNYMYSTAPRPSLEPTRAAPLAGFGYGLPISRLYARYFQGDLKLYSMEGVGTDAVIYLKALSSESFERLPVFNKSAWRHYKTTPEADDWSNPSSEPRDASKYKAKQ
Summary of the method: (§2)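 Recombinant human PDHK mixed with porcine PDH complex, held overnight at 4 °C to form PDH/PDHK complex. Inhibitor plus 0.3 or 10 µM ATP, 45 min at room temperature. Then 5.0 mM CoA, 5.0 mM pyruvate, 12 mM NAD added, 90 min at room temperature. NADH A340 taken before and after; IC50 from Hill-type curve fit against 0% and 100% activity controls.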

[9] = biological target: Microtubule-associated serine/threonine-protein kinase 1 (Homo sapiens) (UniProt Q9Y2H9); assay: Inhibition of human partial length wild type MAST1 (S346 to V730 residues) expressed in mammalian expression system at 10 uM by KINOMEscan analysis
Microtubule-associated serine/threonine-protein kinase 1 (Homo sapiens), sequence (Q9Y2H9 whole entry, looked up, the tested form may be a part): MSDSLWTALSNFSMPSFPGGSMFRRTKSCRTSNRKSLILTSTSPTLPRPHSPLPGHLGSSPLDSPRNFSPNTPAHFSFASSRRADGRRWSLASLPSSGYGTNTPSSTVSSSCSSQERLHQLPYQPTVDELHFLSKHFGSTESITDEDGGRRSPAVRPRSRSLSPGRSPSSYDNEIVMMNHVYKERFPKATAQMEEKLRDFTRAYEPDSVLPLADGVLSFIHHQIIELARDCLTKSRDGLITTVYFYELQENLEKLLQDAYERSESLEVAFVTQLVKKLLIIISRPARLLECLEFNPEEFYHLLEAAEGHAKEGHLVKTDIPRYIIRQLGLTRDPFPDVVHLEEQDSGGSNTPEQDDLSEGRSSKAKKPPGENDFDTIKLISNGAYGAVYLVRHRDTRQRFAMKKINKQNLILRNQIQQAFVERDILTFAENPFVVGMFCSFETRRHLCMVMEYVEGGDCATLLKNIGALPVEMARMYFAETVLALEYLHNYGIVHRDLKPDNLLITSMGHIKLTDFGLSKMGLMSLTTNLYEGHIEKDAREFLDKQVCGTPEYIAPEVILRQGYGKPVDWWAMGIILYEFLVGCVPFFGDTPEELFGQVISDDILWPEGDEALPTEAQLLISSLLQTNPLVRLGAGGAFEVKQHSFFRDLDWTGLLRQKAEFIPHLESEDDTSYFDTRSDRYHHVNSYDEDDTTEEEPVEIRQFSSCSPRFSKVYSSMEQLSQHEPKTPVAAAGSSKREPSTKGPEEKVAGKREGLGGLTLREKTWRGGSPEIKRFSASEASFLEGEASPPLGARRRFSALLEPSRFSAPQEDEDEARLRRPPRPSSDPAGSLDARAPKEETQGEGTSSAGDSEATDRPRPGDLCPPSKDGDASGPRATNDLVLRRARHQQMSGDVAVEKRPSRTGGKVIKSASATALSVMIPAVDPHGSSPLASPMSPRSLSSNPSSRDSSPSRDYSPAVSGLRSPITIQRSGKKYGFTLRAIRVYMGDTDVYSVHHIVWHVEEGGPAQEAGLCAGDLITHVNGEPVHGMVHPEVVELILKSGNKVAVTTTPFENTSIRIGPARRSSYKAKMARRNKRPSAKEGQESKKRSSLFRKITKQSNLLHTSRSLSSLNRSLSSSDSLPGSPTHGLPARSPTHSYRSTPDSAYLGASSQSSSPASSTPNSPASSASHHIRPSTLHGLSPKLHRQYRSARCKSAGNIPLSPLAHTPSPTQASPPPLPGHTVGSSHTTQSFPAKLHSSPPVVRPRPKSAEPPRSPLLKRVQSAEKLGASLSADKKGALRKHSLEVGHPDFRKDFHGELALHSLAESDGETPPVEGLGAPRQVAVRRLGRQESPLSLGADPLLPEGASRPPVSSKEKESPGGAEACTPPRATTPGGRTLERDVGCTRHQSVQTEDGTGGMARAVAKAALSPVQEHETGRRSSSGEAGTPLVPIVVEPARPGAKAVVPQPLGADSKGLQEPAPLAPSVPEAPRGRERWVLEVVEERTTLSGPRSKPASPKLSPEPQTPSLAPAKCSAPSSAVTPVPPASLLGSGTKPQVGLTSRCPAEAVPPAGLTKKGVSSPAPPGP
Summary of the method: (§3)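 Competition-binding KINOMEscan service panel of 59 kinases; percent inhibition at 10 µM.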

[10] = biological target: Serine/threonine-protein kinase mTOR (Homo sapiens) (UniProt P42345); assay: Inhibition of human partial length wild type mTOR (L1382 to W2549 residues) expressed in mammalian expression system at 10 uM by KINOMEscan analysis; summary of the method: as §3
[11] = biological target: [Pyruvate dehydrogenase (acetyl-transferring)] kinase isozyme 1, mitochondrial (Homo sapiens, UniProt Q15118); assay: Inhibition of human PDHK1 co-complexed with porcine PDH using sodium pyruvate, coenzymeA and NAD as substrate preincubated with enzyme complex for 45 mins followed by ATP addition and then later incubated with substrate for 90 mins by absorption spectrophotometric assay; summary of the method: as §2
[Pyruvate dehydrogenase (acetyl-transferring)] kinase isozyme 1, mitochondrial, sequence (Q15118 whole entry): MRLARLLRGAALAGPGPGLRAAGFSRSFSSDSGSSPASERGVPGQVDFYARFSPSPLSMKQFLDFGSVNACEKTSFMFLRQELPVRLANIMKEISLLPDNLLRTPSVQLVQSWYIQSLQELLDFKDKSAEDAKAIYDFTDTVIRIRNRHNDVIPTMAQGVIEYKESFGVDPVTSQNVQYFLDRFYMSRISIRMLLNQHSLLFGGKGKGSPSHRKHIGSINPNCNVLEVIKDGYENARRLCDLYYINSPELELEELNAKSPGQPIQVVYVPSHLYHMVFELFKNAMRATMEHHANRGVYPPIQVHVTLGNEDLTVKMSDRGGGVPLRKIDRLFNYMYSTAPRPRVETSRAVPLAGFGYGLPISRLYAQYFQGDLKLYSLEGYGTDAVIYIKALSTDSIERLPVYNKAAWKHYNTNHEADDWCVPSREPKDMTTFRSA

[12] = biological target: Heat shock protein HSP90 (Homo sapiens) (UniProt P07900+P08238); assay: Inhibition of HSP90 (unknown origin) at 30 uM using labelled geldanamycin by fluorescence polarization assay; assay type: protein assay
Summary of the method: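 Competitive fluorescence polarization with labelled geldanamycin probe, run as a commercial HSP90 assay kit; read as percent inhibition at a single concentration.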

Row | Structure (SMILES) | pIC50 [1] | pIC50 [2] | also measured
1 | CC1(C)C(=O)Nc2ccccc21 | < 3.52 | 3.55 | pIC50 [3]: 4.30; pIC50 [4]: 3.05
2 | COC(=O)c1ccc(O)cc1O [METHYL 2,4-DIHYDROXYBENZOATE] | – | – | pIC50 [3]: 3.72; pIC50 [4]: 3.46
3 | CC1(C)C(=O)Nc2c(C3CC3)cccc21 | 4.36 | 5.31 | –
4 | O=C1Cc2ccccc2N1 [OXINDOLE] | – | – | inhibition [5]: 29%; pIC50 [3]: 3.02; pIC50 [4]: < 2.70
5 | Cc1cnc2[nH]c3c(C4CC4)cccc3c2n1 | 5.23 | 6.15 | pIC50 [6]: < 3.52
6 | CNC(=O)c1[nH]c2nc(C)nc(Cl)c2c1Br | < 4.52 | < 4.52 | –
7 | CCCc1[nH]c2nc(C)nc(Cl)c2c1C | < 4.52 | 5.00 | –
8 | CNC(=O)c1[nH]c2nc(C)nc(Cl)c2c1C | < 4.00 | 4.37 | –
9 | Cc1cnc2[nH]c3c(C4CC4)cccc3c2c1 | 4.92 | 5.70 | –
10 | c1cnc2[nH]c3c(C4CC4)cccc3c2c1 | < 3.52 | 5.46 | –
11 | CCCc1[nH]c2nc(C)ncc2c1Br | 4.91 | 5.66 | –
12 | C/C=C/c1[nH]c2nc(C)nc(Cl)c2c1Cl | 5.10 | 5.82 | –
13 | CCCc1[nH]c2nc(C)ncc2c1Cl | 4.96 | 5.74 | –
14 | CCCc1[nH]c2nc(C)ncc2c1C#N | < 4.52 | < 4.52 | –
15 | CCCc1[nH]c2nc(C)ncc2c1C | < 4.52 | 4.83 | –
16 | CC1(C)C(=O)Nc2c(N)cccc21 | < 3.52 | < 3.52 | –
17 | CCc1cccc2c1NC(=O)C2(C)C | < 3.52 | 4.96 | –
18 | CNc1cccc2c1NC(=O)C2(C)C | 4.89 | 6.23 | inhibition [7]: 14%; pIC50 [8]: 5.08; inhibition [9]: 60%; inhibition [10]: 58%; pIC50 [11]: 6.43; inhibition [12]: 3.2%

— ChEMBL document CHEMBL4823293, “Fragment-based lead discovery to identify novel inhibitors that target the ATP binding site of pyruvate dehydrogenase kinases” (Bioorg Med Chem, 2021)
